According to ChEMBL document CHEMBL1121371, “Antihypertensive 5,6-diarylpyridazin-3-ones” (1980):
Several values for one entry are separate records, joined by “and”; a condition that tells them apart may be missing. Equal entries are not always repeated.

How the values were obtained:
[1] = test system: Rattus norvegicus; assay: Antihypertensive activity in spontaneously hypertensive rats was measured as average blood pressure at 100 mg/kg, p.o. after 24 hours of postdose-1.; assay type: functional; conditions: route oral
In short: (§1)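 Spontaneously hypertensive rats aged 12 to 16 weeks, in groups of five with systolic pressure of 170 mmHg or more. Oral dosing as a solution or suspension in 0.25% methylcellulose, 5 mL/kg, with a vehicle control group. Tail-cuff systolic pressure was read predose and 4 and 24 h after each of two doses. Values were compared with predose by Student's t test.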

[2] = test system: Rattus norvegicus; assay: Antihypertensive activity in spontaneously hypertensive rats was measured as average blood pressure at 100 mg/kg, p.o. before predose; assay type: functional; conditions: route oral; in short: as §1
[3] = test system: Rattus norvegicus; assay: Antihypertensive activity in spontaneously hypertensive rats was measured as average blood pressure at 100 mg/kg, po after 24 hours of postdose-2; assay type: functional; in short: as §1
[4] = test system: Rattus norvegicus; assay: Antihypertensive activity in spontaneously hypertensive rats was measured as average blood pressure at 100 mg/kg, p.o. after 4 hours of postdose-2; assay type: functional; conditions: route oral; in short: as §1
[5] = test system: Rattus norvegicus; assay: Antihypertensive activity in spontaneously hypertensive rats was measured as average blood pressure at 100 mg/kg, p.o. after 4 hours of postdose-1.; assay type: functional; conditions: route oral; in short: as §1
[6] = test system: Rattus norvegicus; assay: Antihypertensive activity in spontaneously hypertensive rats was measured as average blood pressure at 100 mg/kg, p.o. after 4 hours of postdose-1; assay type: functional; conditions: route oral; in short: as §1
[7] = test system: Rattus norvegicus; assay: Antihypertensive activity in spontaneously hypertensive rats was measured as average blood pressure at 30 mg/kg, p.o. after 24 hours of postdose-2; assay type: functional; conditions: route oral; in short: as §1
[8] = test system: Rattus norvegicus; assay: Antihypertensive activity in spontaneously hypertensive rats was measured as average blood pressure at 30 mg/kg, po after 4 hours of postdose-1.; assay type: functional; in short: as §1
[9] = test system: Rattus norvegicus; assay: Antihypertensive activity in spontaneously hypertensive rats was measured as average blood pressure at 30 mg/kg, p.o. before predose; assay type: functional; conditions: route oral; in short: as §1
[10] = test system: Rattus norvegicus; assay: Antihypertensive activity in spontaneously hypertensive rats was measured as average blood pressure at 30 mg/kg, p.o. after 4 hours of postdose-2; assay type: functional; conditions: route oral; in short: as §1
[11] = test system: Rattus norvegicus; assay: Antihypertensive activity in spontaneously hypertensive rats was measured as average blood pressure at 30 mg/kg, p.o. after 24 hours of postdose-1; assay type: functional; conditions: route oral; in short: as §1
[12] = test system: Rattus norvegicus; assay: Antihypertensive activity in spontaneously hypertensive rats was measured as average blood pressure at 25 mg/kg, p.o. after 4 hours of postdose-2; assay type: functional; conditions: route oral; in short: as §1
[13] = test system: Rattus norvegicus; assay: Antihypertensive activity in spontaneously hypertensive rats was measured as average blood pressure at 25 mg/kg, p.o. before predose; assay type: functional; conditions: route oral; in short: as §1
[14] = test system: Rattus norvegicus; assay: Antihypertensive activity in spontaneously hypertensive rats was measured as average blood pressure at 10 mg/kg, p.o. after 24 hours of postdose-1; assay type: functional; conditions: route oral; in short: as §1
[15] = test system: Rattus norvegicus; assay: Antihypertensive activity in spontaneously hypertensive rats was measured as average blood pressure at 50 mg/kg, p.o. before predose; assay type: functional; conditions: route oral; in short: as §1
[16] = test system: Rattus norvegicus; assay: Antihypertensive activity in spontaneously hypertensive rats was measured as average blood pressure at 25 mg/kg, p.o. after 24 hours of postdose-2; assay type: functional; conditions: route oral; in short: as §1
[17] = test system: Rattus norvegicus; assay: Antihypertensive activity in spontaneously hypertensive rats was measured as average blood pressure at 50 mg/kg, p.o. after 4 hours of postdose-2; assay type: functional; conditions: route oral; in short: as §1
[18] = test system: Rattus norvegicus; assay: Antihypertensive activity in spontaneously hypertensive rats was measured as average blood pressure at 25 mg/kg, p.o. after 24 hours of postdose-1; assay type: functional; conditions: route oral; in short: as §1
[19] = test system: Rattus norvegicus; assay: Antihypertensive activity in spontaneously hypertensive rats was measured as average blood pressure at 50 mg/kg, p.o. after 24 hours of postdose-2; assay type: functional; conditions: route oral; in short: as §1
[20] = test system: Rattus norvegicus; assay: Antihypertensive activity in spontaneously hypertensive rats was measured as average blood pressure at 10 mg/kg, p.o. after 4 hours of postdose-2; assay type: functional; conditions: route oral; in short: as §1
[21] = test system: Rattus norvegicus; assay: Antihypertensive activity in spontaneously hypertensive rats was measured as average blood pressure at 10 mg/kg, p.o. after 4 hours of postdose-1.; assay type: functional; conditions: route oral; in short: as §1
[22] = test system: Rattus norvegicus; assay: Antihypertensive activity in spontaneously hypertensive rats was measured as average blood pressure at 50 mg/kg, p.o. after 4 hours of postdose-1; assay type: functional; conditions: route oral; in short: as §1
[23] = test system: Rattus norvegicus; assay: Antihypertensive activity in spontaneously hypertensive rats was measured as average blood pressure at 25 mg/kg, po after 4 hours of postdose-1; assay type: functional; in short: as §1
[24] = test system: Rattus norvegicus; assay: Antihypertensive activity in spontaneously hypertensive rats was measured as average blood pressure at 10 mg/kg, p.o. after 24 hours of postdose-2; assay type: functional; conditions: route oral; in short: as §1
[25] = test system: Rattus norvegicus; assay: Antihypertensive activity in spontaneously hypertensive rats was measured as average blood pressure at 10 mg/kg, p.o. before predose; assay type: functional; conditions: route oral; in short: as §1
[26] = test system: Rattus norvegicus; assay: Antihypertensive activity in spontaneously hypertensive rats was measured as average blood pressure at 50 mg/kg, p.o. after 24 hours of postdose-1; assay type: functional; conditions: route oral; in short: as §1
[27] = test system: Rattus norvegicus; assay: Antihypertensive activity in spontaneously hypertensive rats was measured as increase in heart rate at 100 mg/kg peroral dose; (+)=Increased heart rate; assay type: functional, organism-based; parameters: dose 100 mg/kg
[28] = test system: Rattus norvegicus; assay: Antihypertensive activity in spontaneously hypertensive rats was measured as increase in heart rate at 100 mg/kg peroral dose; (+)=increased heart rate; assay type: functional, organism-based; parameters: dose 100 mg/kg

Compound | BP [1] [mmHg] | BP [2] [mmHg] | BP [3] [mmHg] | BP [4] [mmHg] | BP [5] [mmHg] | BP [6] [mmHg] | other results
N#Cc1c(-c2ccc(Cl)cc2)c(-c2ccc(Cl)cc2)nn(CCCC(=O)O)c1=O | 204 | 215 | 180 | 175 | 202 | – | –
CC(=O)c1c(-c2ccc(Cl)cc2)c(-c2ccc(Cl)cc2)nn(CCNC(C)C)c1=O | 181 | 216 | 176 | 143 | 211 | – | –
CC(=O)NCCn1nc(-c2ccc(Cl)cc2)c(-c2ccc(Cl)cc2)c(C(C)=O)c1=O | 146 | 220 | 145 | 136 | – | 149 | –
CC(=O)c1c(-c2ccc(Cl)cc2)c(-c2ccc(Cl)cc2)nn(CCN(C)C)c1=O [listing 1 of 2 here] | 179 | 201 | 144 | 155 | 182 | – | BP [7]: 193 mmHg; BP [8]: 182 mmHg; BP [9]: 199 mmHg; BP [10]: 167 mmHg; BP [11]: 164 mmHg
CCOC(=O)CCCn1nc(-c2ccc(Cl)cc2)c(-c2ccc(Cl)cc2)c(C(C)=O)c1=O | 174 | 196 | 181 | 188 | 192 | – | –
N#Cc1c(-c2ccc(Cl)cc2)c(-c2ccc(Cl)cc2)nn(CCO)c1=O | 158 | 200 | 152 | 145 | – | 157 | BP [12]: 157 mmHg; BP [13]: 208 mmHg; BP [14]: 184 mmHg; BP [15]: 200 mmHg; BP [16]: 180 mmHg; BP [17]: 156 mmHg; BP [18]: 178 mmHg; BP [19]: 168 mmHg; BP [20]: 178 mmHg; BP [21]: 181 mmHg; BP [22]: 165 mmHg; BP [23]: 168 mmHg; BP [24]: 180 mmHg; BP [25]: 194 mmHg; BP [26]: 171 mmHg
CN(C)c1ccc(-c2c(-c3ccc(Cl)cc3)c(-c3ccc(Cl)cc3)nn(CCO)c2=O)cc1.Cl | 199 | 223 | 208 | 188 | – | 184 | Heart rate [27]: Increased heart rate
N=C(N)NCCN1CCCCCCC1 [GUANETHIDINE] | – | – | – | – | – | – | BP [12]: 163 mmHg; BP [13]: 194 mmHg; BP [15]: 187 mmHg; BP [16]: 183 mmHg; BP [17]: 138 mmHg; BP [18]: 181 mmHg; BP [19]: 146 mmHg; BP [22]: 154 mmHg; BP [23]: 163 mmHg; BP [26]: 166 mmHg
CC(=O)c1c(-c2ccc(Cl)cc2)c(-c2ccc(Cl)cc2)nn(CCN=C(C)C)c1=O | 158 | 209 | 164 | 134 | 203 | – | BP [7]: 198 mmHg; BP [8]: 201 mmHg; BP [14]: 208 mmHg; BP [20]: 205 mmHg; BP [9]: 211 mmHg; BP [21]: 214 mmHg; BP [10]: 190 mmHg; BP [24]: 209 mmHg; BP [25]: 210 mmHg; BP [11]: 196 mmHg
CC(C)NCCn1nc(-c2ccc(Cl)cc2)c(-c2ccc(Cl)cc2)c(C#N)c1=O.Cl | 206 | 220 | 173 | 209 | 218 | – | –
CC(=O)c1c(-c2ccc(Cl)cc2)c(-c2ccc(Cl)cc2)nn(CCN(C)C)c1=O [listing 2 of 2 here] | – | – | – | – | – | – | Heart rate [28]: increased heart rate
CC(=O)c1c(-c2ccc(Cl)cc2)c(-c2ccc(Cl)cc2)nn(CCN(C)C)c1=O.Cl | 170 | 205 | 184 | 160 | 200 | – | –
CC(=O)c1c(-c2ccc(Cl)cc2)c(-c2ccc(Cl)cc2)nn(CCN2CCOCC2)c1=O | – | – | – | – | 230 | 140 | BP ([1]; 100 mg/kg): 201 mmHg and 161 mmHg; BP ([2]; 100 mg/kg): 239 mmHg and 201 mmHg; BP ([3]; 100 mg/kg): 222 mmHg and 177 mmHg; BP ([4]; 100 mg/kg): 199 mmHg and 146 mmHg
CC(=O)c1c(-c2ccc(F)cc2)c(-c2ccc(F)cc2)nn(CCO)c1=O | 160 | 186 | 180 | 166 | – | 138 | –
CC(=O)c1c(-c2ccc(Cl)cc2)c(-c2ccc(Cl)cc2)nn(C(C)CO)c1=O (stereo not drawn) | 174 | 212 | 201 | 191 | – | 186 | –
